In PubChem BioAssay AID624466 (The Scripps Research Institute Molecular Screening Center, 2012):
About 5,400 (1.5%) of roughly 360,000 compounds were called active. The sample holds actives, similar compounds and a random draw of the others, so the mix is not that of the screen. Unmarked numbers belong to inactive results.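 Rule for the calls: active = inhibition above a per-plate cutoff, the mean inhibition of test compounds on that plate plus 3 SD (cut at about 49% in these data); inactive = the rest.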

The compounds below were run against Trace amine-associated receptor 1 (Homo sapiens) (UniProt Q96RJ0) (assay: blockers of beta-PEA-driven TAAR1 calcium signal – Fluo-8 calcium fluorescence, CHO RD-HGA16 cells, primary screen (AID 624466;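 note: 0% = DMSO plus EC80 beta-PEA response and 100% = DMSO alone without agonist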)). Conditions: CHO RD-HGA16 TAAR1, Fluo-8 calcium fluorescence, antagonist; at 3 µM; active compounds read high.
Sequence of Trace amine-associated receptor 1 (Homo sapiens) (Q96RJ0 whole entry, looked up): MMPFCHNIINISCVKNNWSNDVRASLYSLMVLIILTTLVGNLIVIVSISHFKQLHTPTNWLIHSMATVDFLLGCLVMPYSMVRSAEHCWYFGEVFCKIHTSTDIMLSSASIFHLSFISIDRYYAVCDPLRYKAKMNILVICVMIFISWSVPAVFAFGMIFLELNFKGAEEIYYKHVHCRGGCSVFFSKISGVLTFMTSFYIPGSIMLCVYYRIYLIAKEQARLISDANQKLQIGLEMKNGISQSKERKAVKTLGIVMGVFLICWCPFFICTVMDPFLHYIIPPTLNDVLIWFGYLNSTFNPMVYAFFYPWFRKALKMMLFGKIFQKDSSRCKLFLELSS
Outline: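 Test system: CHO RD-HGA16 cells bearing hTAAR1 | Reagent: β-PEA, EC80 | Compound dosing: 3 µM, single point | Schedule: Dye loading 75 min at 37 °C, then 30 min room temperature | Signal: Calcium fluorescence with Fluo-8 | Evaluation: Percent inhibition of PEA-evoked calcium signal, max/basal emission ratio | Control set: DMSO-only wells and EC80 β-PEA-stimulated wells | Repeats: Singlicate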
With `CCCc1cc(C(=O)Nc2ccc(Cl)cn2)cs1` the inhibition was -47.4%.
With `NNC(=O)CNC(c1ccccc1)c1cc(Cl)ccc1NC(=O)c1ccccc1` (stereo not given) the inhibition was 80% (active).
For `CCCc1cc(C(=O)Nc2ccc(C(=O)OC)cc2)cs1`, the inhibition was 50.5% (active).
Work on `Cc1cc(/C=N/NC(=O)CC2(C)OCCO2)c(C)n1-c1ccc(Cl)c(Cl)c1` yielded an inhibition of -4.93%.
Work on `CCOc1cc(N2CCOCC2)c(OCC)cc1NC(=O)C1=NN(c2cccc(C)c2)C(=O)CC1` yielded an inhibition of 44.9%.
Compound `O=C(C[C@H]1CC[C@@H](NC(=O)c2ccncc2)[C@@H](CO)O1)NCC1CC1` has an inhibition of -5.86%.
For `COc1ccc(NC(=O)CN(C)C(=O)c2ccc(COc3ccccc3)o2)cc1`, the inhibition was -57.5%.
With `O=C(CSc1nc(-c2ccco2)cc(C(F)(F)F)n1)N1CCc2ccccc2C1` the inhibition was -4.26%.
In the case of `CN(CC(=O)Nc1c(Cl)cccc1Cl)C(=O)CNC(=O)C1CCCCC1`, the inhibition is reported as -8.13%.
For `Fc1ccc2[nH]c3c(N4CCSCC4)ncnc3c2c1`, the inhibition was 64.4% (active).
`Cc1ccc(-c2nn(-c3ccccc3)cc2C(=O)NCCCN2CCCC2=O)cc1` showed an inhibition of -7.1%.
For `Cc1nn(-c2ccccc2)c(C)c1NC(=O)COC(=O)c1cc(Cl)ccc1O`, the inhibition was 68.3% (active).
`O=S1(=O)CCO[C@H]2Cc3ccccc3[C@H]2N1Cc1ccccc1` gave an inhibition of 9.98%.
`CN(C)c1ccc(C=NCCc2ccc(S(N)(=O)=O)cc2)cc1` was tested, and the inhibition was -1.3%.
`CCCCC[C@H](C)N1C[C@@H](COCc2ccccc2)Oc2cc(N3CCC[C@@H]3CO)ccc2S1(=O)=O` gave an inhibition of -12.8%.
`CN(C(=O)c1cccc(OC2CCN(S(=O)(=O)N(C)C)CC2)c1)C1CCOC1` (stereo not given) showed an inhibition of -15.9%.
For `COc1ccc(Cl)cc1NC(=O)CCS(=O)(=O)c1cc2c(cc1C)NC(=O)CO2`, the inhibition was 63.3% (active).
In the case of `Fc1ccc(NC(=S)N2CCc3[nH]c4ccccc4c3C2)cc1`, the inhibition is reported as 60.8% (active).
`CCc1c(-c2ccc(F)cc2)ncn1Cc1cccc(-c2ccccc2)c1` gave an inhibition of 34.5%.
With `COc1cccc(CNC(=O)[C@H]2CCCN2C(=O)[C@H]2CCCN2C(=O)C2CCCCC2)c1` the inhibition was -16.5%.
`Cc1ccc(NC(=O)COC(=O)C2CC2)cc1S(=O)(=O)N1CCOCC1` showed an inhibition of -10.1%.
Work on `Cc1nc(N2CCN(c3ccccn3)CC2)c2c(C)c(C(=O)Nc3ccc(F)c(Cl)c3)sc2n1` yielded an inhibition of -1.25%.
`Nc1nonc1-n1nnc(C(=O)N/N=C/C2CCCCC2)c1-c1ccccc1` was tested, and the inhibition was -20.6%.
Compound `CC1Cc2[nH][nH]c(=O)c2C(C2CCCC2)O1` (stereo not given) has an inhibition of 2.81%.
In the case of `OC(CNCCc1ccc(Cl)cc1Cl)COc1ccccc1` (stereo not given), the inhibition is reported as 52.8% (active).
Compound `CSc1ncc(C(=O)Nc2ccc(C)cc2C)c(C)n1` has an inhibition of -0.22%.
`CC(C)(C)NC(=O)c1cccc(NC(=O)Cc2ccc(Br)cc2)c1` gave an inhibition of -5.95%.
For `CC(C)N(Cc1ccccc1)C(=O)COC(=O)c1ccccc1SCC(=O)N1CCCC1`, the inhibition was 64% (active).
Work on `CCCC(C)NC(=O)C1CCN(C(=O)C2CC(=O)N(c3ccc(C)cc3)C2)CC1` (stereo not given) yielded an inhibition of 3.73%.
Compound `COc1ccccc1Cc1c(-c2ccc(F)cc2)nc2ccc(C)cn12` has an inhibition of -18.1%.
`COc1ccc(CCNCc2c(-c3ccccc3)n(C)c3ccccc23)cc1` was tested, and the inhibition was 25%.
`CC(C)CCNc1nc(N2CCCC2)c2c(c1C#N)CCN(C)C2` was tested, and the inhibition was -24.7%.
Work on `Cn1cccc1C(=O)OCC(=O)c1ccc(Br)s1` yielded an inhibition of -0.72%.
With `COC(=O)c1sc(-c2ccc(C(C)(C)C)cc2)cc1NC(=O)/C=C/C(=O)O` the inhibition was 69.3% (active).
`Cc1ccc(Cc2c(-c3ccc(Cl)cc3)nc3c4ccccc4ccn23)cc1` showed an inhibition of -7.64%.
`O=C(NCc1ccccc1)[C@H]1CCCN1C(=O)[C@H]1CCCN1C(=O)c1cc(F)cc(F)c1` gave an inhibition of -9.09%.
In the case of `O=C(Nc1ccc(C2CC2(Cl)Cl)cc1)c1cccc([N+](=O)[O-])c1` (stereo not given), the inhibition is reported as 49.6% (active).
In the case of `Cc1nn2c(NCCN(C)C)c3c(nc2c1-c1ccccc1)CCC3`, the inhibition is reported as -32.4%.
In the case of `Cc1cccc(C(=O)OCC(=O)Nc2sccc2C(N)=O)c1C`, the inhibition is reported as -21.5%.
`C/C=N/N(c1ccccc1)c1ccccc1` gave an inhibition of -13.2%.
`COc1ccc(-c2cc3nc(C)c(CCC(=O)NC(C)CCc4ccco4)c(C)n3n2)c(OC)c1` (stereo not given) gave an inhibition of 8.4%.
`COCCNC(=O)C1C(=O)Nc2ccccc2C(=O)N1c1ccc2c(c1)OCCO2` (stereo not given) gave an inhibition of -30.9%.
In the case of `CCOC(=O)C(Cc1ccc(N)cc1)N1C(=O)c2ccccc2C1=O` (stereo not given), the inhibition is reported as 10.7%.
With `Cc1ccc(-c2nc3c(Cl)cc(C(F)(F)F)cn3c2Cc2cccc(Cl)c2)cc1` the inhibition was 3.71%.
`CCOC(=O)[C@]12CCCC=C1N(CCC1=CCCCC1)C(=O)[C@H](CC(=O)N1CCCCC1)C2` gave an inhibition of -49.4%.
Compound `O=C(O)CC/C(=N\NC(=O)c1ccc(F)cc1)c1ccc(Br)cc1` has an inhibition of 3.38%.
With `CCCCNc1ccc(C(=O)Nc2cccc(C)n2)cc1[N+](=O)[O-]` the inhibition was 24.1%.
Compound `CC(=O)Nc1ccccc1OC(C)C(=O)N1CCC(C)CC1` (stereo not given) has an inhibition of -3.93%.
Compound `O=C(c1ccc2ccccc2n1)N1CCN(c2ccccc2Cl)CC1` has an inhibition of 20.4%.
`CCCNS(=O)(=O)c1ccc(CCC(=O)N2CCCC2)cc1` was tested, and the inhibition was -0.2%.
`O=C(N[C@H]1CC[C@H](CC(=O)N2CCCCC2)O[C@@H]1CO)c1cccc(F)c1` showed an inhibition of 4.76%.
Compound `Cc1ccc(CNC(=O)CCNS(=O)(=O)c2ccc(Br)s2)cc1` has an inhibition of 5.04%.
For `CCOc1cc(N2CCOCC2)c(OCC)cc1NC(=O)COc1cccc2cccnc12`, the inhibition was 56.4% (active).
Compound `O=C(Nc1ccc(N2CCN(C(=O)C3CC3)CC2)cc1)c1cccs1` has an inhibition of 16.4%.
With `CC(NC(=O)c1ccccc1SCC(=O)N1CCCC1)c1ccccc1` (stereo not given) the inhibition was -4.95%.
`O=C(NC1CCCC1)C1c2ccccc2OCC(=O)N1CC(F)(F)F` (stereo not given) gave an inhibition of 4.73%.
Work on `CCOc1ccc(CCN2C(=O)C(=O)N([C@@H](Cc3ccc(O)cc3)CN3CCC[C@H]3CN3C(=O)C(=O)NC[C@@H]3CC(C)C)C[C@@H]2Cc2ccccc2)cc1` yielded an inhibition of -8.01%.
`COc1ccc(N(CC(=O)Nc2cc(OC)ccc2OC)S(=O)(=O)c2c(C)noc2C)cc1` was tested, and the inhibition was 4.12%.
`O=C(Nc1ccncc1)Nc1ccc(F)cc1` was tested, and the inhibition was 57.8% (active).
With `COC(=O)[C@@]1(Cc2ccc(F)cc2)[C@H]2c3cc(C(=O)N4CCCC4)n(Cc4ccc(OC(F)(F)F)cc4)c3C[C@H]2CN1C(=O)c1ccccc1` the inhibition was -23%.
With `CN(C)S(=O)(=O)c1ccc(C(=O)NCCN=C2NS(=O)(=O)c3ccccc32)cc1` the inhibition was -8.85%.
Work on `Nc1nc2c(ncn2[C@@H]2O[C@H](C(=O)N[C@H](Cc3ccccc3)C(=O)NCC3CCCCC3)[C@@H](O)[C@H]2O)c(=O)[nH]1` yielded an inhibition of -12.4%.
`O=C(Cn1cncn1)N/N=C/c1c2ccccc2cc2ccccc12` was tested, and the inhibition was -12.2%.
`Cc1ccc(S(=O)(=O)N[C@H](CO)C(C)C)cc1` showed an inhibition of -9.25%.
`NC(c1ccccc1)c1csc(NC(=O)Nc2cccc(C(F)(F)F)c2)n1` (stereo not given) showed an inhibition of 35.6%.
For `Cc1ccc(NC(=O)Nc2cc(-c3ccccc3)nn2C)cc1Cl`, the inhibition was 8.7%.
`CC(=O)Nc1ccc(-c2csc(NC(=O)Nc3ccccc3)n2)cc1` was tested, and the inhibition was 63.2% (active).
`CCCC(CNC(=O)COC(=O)C1=NNC(=O)CC1)c1ccc(Cl)cc1Cl` (stereo not given) was tested, and the inhibition was -3.84%.
In the case of `COCCCNC(=O)C1CC(=O)N(c2ccc(C)cc2)C1` (stereo not given), the inhibition is reported as -3.91%.
With `O=C(NCC1CCCO1)c1cc2c([nH]c3ccccc32)c(-c2ccc(F)cc2)n1` (stereo not given) the inhibition was 74.8% (active).
In the case of `O=C(NCCCO)c1cc2c([nH]c3ccccc32)c(-c2ccc(F)cc2)n1`, the inhibition is reported as 23.9%.
For `COc1ccc2cc(C(=O)NCC3CCCO3)[nH]c2c1` (stereo not given), the inhibition was -16.3%.
In the case of `CC(=O)Nc1cccc(-c2cc(NC=O)c3ncc(-c4ccc(F)c(Cl)c4)n3c2)c1`, the inhibition is reported as 39%.
In the case of `Cc1c(C)n2c(SCC(=O)N3CCCC3)nnc2[nH]c1=O`, the inhibition is reported as -9.03%.
For `CN1CCCCC(NC(=O)C(C)(C)C)C1=O` (stereo not given), the inhibition was -14%.
For `COC(=O)/C=C\C(=O)Nc1cccc([N+](=O)[O-])c1`, the inhibition was -1.13%.
`Cc1ccc(/C=C/C(=O)Nc2ccc([N+](=O)[O-])c(NC(=O)/C=C/c3ccc(C)o3)c2)o1` was tested, and the inhibition was 48.8% (active).
Work on `Cc1ccc(/C=C/C(=O)Nc2cc(S(=O)(=O)N3CCCCCC3)ccc2OCC(F)(F)F)o1` yielded an inhibition of -13.9%.
Compound `CC(C(=O)N=Nc1c(O)n(C)c2ccc(Br)cc12)n1cnc2ccccc2c1=O` (stereo not given) has an inhibition of -6.29%.
`COCc1[nH]nc2c1C(c1ccccc1)N(c1ccccc1)C2=O` (stereo not given) gave an inhibition of -20.8%.
`O=[N+]([O-])c1ccc(N2CCNCC2)cc1NCc1cccnc1` gave an inhibition of 13.4%.
`COc1ccc(Cc2nnc(NC(=O)c3cc(OC)c(OC)c(OC)c3)s2)cc1OC` gave an inhibition of -43.4%.
With `COC(=O)c1sccc1NC(=O)CCC1CCCC1` the inhibition was 15.8%.
With `COC(=O)c1sccc1NC(=O)c1cc(OC)c(OC)c(OC)c1` the inhibition was 52.3% (active).
Compound `CCOC(=O)[C@]12CCC=C1N(Cc1ccco1)C(=O)[C@H](CC(=O)NCc1cccc(C(F)(F)F)c1)C2` has an inhibition of -12.7%.
